Activity calls are given as the source filed them. No cut-off for these calls is given here.
Key:
[1] = molecular target: Fibroblast growth factor receptor 1 (Homo sapiens) (UniProt P11362); assay: Inhibition of FGFR1 (unknown origin) assessed as residual activity at 50 uM relative to control
Summary of the method: (§1)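 Selectivity profiling against a panel of 44 human kinases. For each kinase, ATP was set to that kinase's Km. Values are residual activity in duplicate assays.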

[2] = molecular target: Tyrosine-protein kinase Lyn (Homo sapiens) (UniProt P07948); assay: Inhibition of LYN (unknown origin) assessed as residual activity at 50 uM relative to control; summary of the method: as §1
[3] = molecular target: Ephrin type-A receptor 4 (Homo sapiens) (UniProt P54764); assay: Inhibition of EPHA4 (unknown origin) assessed as residual activity at 50 uM relative to control; summary of the method: as §1
[4] = molecular target: Epidermal growth factor receptor (Homo sapiens) (UniProt P00533); assay: Inhibition of EGFR (unknown origin) assessed as residual activity at 50 uM relative to control; summary of the method: as §1
[5] = molecular target: Dual specificity tyrosine-phosphorylation-regulated kinase 2 (Homo sapiens) (UniProt Q92630); assay: Inhibition of DYRK2 (unknown origin) assessed as residual activity at 50 uM relative to control; summary of the method: as §1
[6] = molecular target: Inhibitor of nuclear factor kappa-B kinase subunit alpha (Homo sapiens) (UniProt O15111); assay: Inhibition of IKKalpha (unknown origin) assessed as residual activity at 50 uM relative to control; summary of the method: as §1
[7] = molecular target: Casein kinase II alpha/beta (Homo sapiens) (UniProt P67870+P68400); assay: Inhibition of recombinant human GST-tagged CK2alpha2/CK2beta2 at 15 uM in presence of ATP by radiometric kinase assay; format: protein-complex assay
[8] = molecular target: Mast/stem cell growth factor receptor Kit (Homo sapiens) (UniProt P10721); assay: Inhibition of cKIT (unknown origin) assessed as residual activity at 50 uM relative to control
Summary of the method: (§2)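 Profiling panel of 44 human kinases. ATP set to each kinase's Km. Run in duplicate; duplicates within 15–17% of each other.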

[9] = molecular target: Cyclin-dependent kinase 7/ cyclin H (Homo sapiens) (UniProt P51946+P50613); assay: Inhibition of CDK7/cyclin H (unknown origin) assessed as residual activity at 50 uM relative to control; format: protein-complex assay; summary of the method: as §1
[10] = molecular target: Cyclin-dependent kinase 1/cyclin B1 (Homo sapiens) (UniProt P06493+P14635); assay: Inhibition of CDK1/cyclin B (unknown origin) assessed as residual activity at 50 uM relative to control; format: protein-complex assay; summary of the method: as §1
[11] = molecular target: Ribosomal protein S6 kinase alpha-1 (Homo sapiens) (UniProt Q15418); assay: Inhibition of RSK1 (unknown origin) assessed as residual activity at 50 uM relative to control; summary of the method: as §2
[12] = molecular target: Hepatocyte growth factor receptor (Homo sapiens) (UniProt P08581); assay: Inhibition of MET (unknown origin) assessed as residual activity at 50 uM relative to control; summary of the method: as §1
Homo sapiens = species on record: Homo sapiens; assay: Inhibition of PKA (unknown origin) assessed as residual activity at 50 uM relative to control; summary of the method: as §1
[13] = molecular target: Casein kinase II subunit alpha (Homo sapiens, UniProt P68400); assay: Inhibition of CK2alpha (unknown origin) assessed as residual activity at 50 uM relative to control; summary of the method: as §1
[14] = molecular target: Protein kinase C alpha type (Homo sapiens) (UniProt P17252); assay: Inhibition of PKCalpha (unknown origin) assessed as residual activity at 50 uM relative to control; summary of the method: as §2
[15] = molecular target: Proto-oncogene tyrosine-protein kinase Src (Homo sapiens) (UniProt P12931); assay: Inhibition of cSRC (unknown origin) assessed as residual activity at 50 uM relative to control; summary of the method: as §2
[16] = molecular target: Calcium/calmodulin-dependent protein kinase type 1 (Homo sapiens) (UniProt Q14012); assay: Inhibition of CAMK1 (unknown origin) assessed as residual activity at 50 uM relative to control; summary of the method: as §1
[17] = molecular target: Glycogen synthase kinase-3 beta (Homo sapiens) (UniProt P49841); assay: Inhibition of GSK3beta (unknown origin) assessed as residual activity at 50 uM relative to control; summary of the method: as §1
[18] = molecular target: Dual specificity mitogen-activated protein kinase kinase 1 (Homo sapiens) (UniProt Q02750); assay: Inhibition of MEK1 (unknown origin) assessed as residual activity at 50 uM relative to control; summary of the method: as §1
[19] = molecular target: Rho-associated protein kinase 1 (Homo sapiens) (UniProt Q13464); assay: Inhibition of ROCK1 (unknown origin) assessed as residual activity at 50 uM relative to control; summary of the method: as §2
[20] = molecular target: RAF proto-oncogene serine/threonine-protein kinase (Homo sapiens) (UniProt P04049); assay: Inhibition of cRAF (unknown origin) assessed as residual activity at 50 uM relative to control; summary of the method: as §2
[21] = molecular target: CDK2/Cyclin A2 (Homo sapiens) (UniProt P24941+P20248); assay: Inhibition of CDK2/cyclin A (unknown origin) assessed as residual activity at 50 uM relative to control; format: protein-complex assay; summary of the method: as §1
[22] = molecular target: CDK9/cyclin T1 (Homo sapiens) (UniProt O60563+P50750); assay: Inhibition of CDK9/cyclin T1 (unknown origin) assessed as residual activity at 50 uM relative to control; format: protein-complex assay; summary of the method: as §1
[23] = molecular target: Aurora kinase A (Homo sapiens) (UniProt O14965); assay: Inhibition of aurora A (unknown origin) assessed as residual activity at 50 uM relative to control
[24] = molecular target: Tyrosine-protein kinase Fyn (Homo sapiens) (UniProt P06241); assay: Inhibition of FYN (unknown origin) assessed as residual activity at 50 uM relative to control; summary of the method: as §1
[25] = molecular target: Homeodomain-interacting protein kinase 1 (Homo sapiens) (UniProt Q86Z02); assay: Inhibition of HIPK1 (unknown origin) assessed as residual activity at 50 uM relative to control; summary of the method: as §1
[26] = molecular target: Serine/threonine-protein kinase Chk2 (Homo sapiens) (UniProt O96017); assay: Inhibition of CHK2 (unknown origin) assessed as residual activity at 50 uM relative to control; summary of the method: as §1
[27] = molecular target: Serine/threonine-protein kinase mTOR (Homo sapiens) (UniProt P42345); assay: Inhibition of MTOR (unknown origin) assessed as residual activity at 50 uM relative to control; summary of the method: as §1
[28] = molecular target: Serine/threonine-protein kinase pim-1 (Homo sapiens) (UniProt P11309); assay: Inhibition of PIM1 (unknown origin) assessed as residual activity at 50 uM relative to control; summary of the method: as §1
[29] = molecular target: Aurora kinase B (Homo sapiens) (UniProt Q96GD4); assay: Inhibition of aurora B (unknown origin) assessed as residual activity at 50 uM relative to control; summary of the method: as §2
[30] = molecular target: Tyrosine-protein kinase ABL1 (Homo sapiens) (UniProt P00519); assay: Inhibition of ABL (unknown origin) assessed as residual activity at 50 uM relative to control; summary of the method: as §1
[31] = molecular target: Muscle, skeletal receptor tyrosine-protein kinase (Homo sapiens) (UniProt O15146); assay: Inhibition of MUSK (unknown origin) assessed as residual activity at 50 uM relative to control; summary of the method: as §1
[32] = molecular target: Serine/threonine-protein kinase PAK 2 (Homo sapiens) (UniProt Q13177); assay: Inhibition of PAK2 (unknown origin) assessed as residual activity at 50 uM relative to control; summary of the method: as §1
[33] = molecular target: Mitogen-activated protein kinase 1 (Homo sapiens) (UniProt P28482); assay: Inhibition of MAPK1 (unknown origin) assessed as residual activity at 50 uM relative to control; summary of the method: as §1
Sequence of Mitogen-activated protein kinase 1 (Homo sapiens) (P28482 whole entry): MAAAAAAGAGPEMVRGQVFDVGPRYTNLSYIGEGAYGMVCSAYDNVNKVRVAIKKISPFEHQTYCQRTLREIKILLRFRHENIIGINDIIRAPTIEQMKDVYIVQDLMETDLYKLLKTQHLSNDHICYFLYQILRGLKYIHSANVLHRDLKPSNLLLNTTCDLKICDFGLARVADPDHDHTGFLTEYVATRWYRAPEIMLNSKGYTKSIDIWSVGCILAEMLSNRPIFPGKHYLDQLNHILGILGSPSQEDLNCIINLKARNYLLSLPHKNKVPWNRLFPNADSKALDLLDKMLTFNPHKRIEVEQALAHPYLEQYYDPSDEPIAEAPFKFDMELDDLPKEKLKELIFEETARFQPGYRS

Sequence of Glycogen synthase kinase-3 beta (Homo sapiens) (P49841 whole entry, looked up): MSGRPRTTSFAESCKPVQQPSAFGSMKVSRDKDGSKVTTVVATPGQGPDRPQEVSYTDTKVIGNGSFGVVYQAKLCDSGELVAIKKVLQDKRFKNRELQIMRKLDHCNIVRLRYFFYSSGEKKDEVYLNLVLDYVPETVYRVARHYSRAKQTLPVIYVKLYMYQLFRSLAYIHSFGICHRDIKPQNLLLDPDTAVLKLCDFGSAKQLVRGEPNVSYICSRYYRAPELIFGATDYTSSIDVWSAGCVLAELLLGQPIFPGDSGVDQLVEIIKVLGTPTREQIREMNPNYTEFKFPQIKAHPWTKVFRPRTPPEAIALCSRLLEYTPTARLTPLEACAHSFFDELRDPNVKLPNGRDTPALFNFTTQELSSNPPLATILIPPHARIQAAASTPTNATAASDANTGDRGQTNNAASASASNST
Sequence of Serine/threonine-protein kinase PAK 2 (Homo sapiens) (Q13177 whole entry): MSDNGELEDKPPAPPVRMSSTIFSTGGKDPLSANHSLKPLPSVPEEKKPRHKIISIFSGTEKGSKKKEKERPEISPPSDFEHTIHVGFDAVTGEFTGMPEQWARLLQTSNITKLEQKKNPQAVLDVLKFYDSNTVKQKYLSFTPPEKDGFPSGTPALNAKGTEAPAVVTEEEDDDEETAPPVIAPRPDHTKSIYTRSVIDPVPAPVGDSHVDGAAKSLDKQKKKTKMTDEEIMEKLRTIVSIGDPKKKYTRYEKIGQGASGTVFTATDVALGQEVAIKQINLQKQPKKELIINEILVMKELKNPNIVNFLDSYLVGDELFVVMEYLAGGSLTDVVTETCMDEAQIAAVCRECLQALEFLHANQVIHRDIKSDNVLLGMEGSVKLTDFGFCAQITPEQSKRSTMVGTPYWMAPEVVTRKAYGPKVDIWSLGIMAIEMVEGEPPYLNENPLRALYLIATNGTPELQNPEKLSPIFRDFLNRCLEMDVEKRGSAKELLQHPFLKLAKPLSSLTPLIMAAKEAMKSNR
Sequence of Calcium/calmodulin-dependent protein kinase type 1 (Homo sapiens) (Q14012 whole entry, looked up): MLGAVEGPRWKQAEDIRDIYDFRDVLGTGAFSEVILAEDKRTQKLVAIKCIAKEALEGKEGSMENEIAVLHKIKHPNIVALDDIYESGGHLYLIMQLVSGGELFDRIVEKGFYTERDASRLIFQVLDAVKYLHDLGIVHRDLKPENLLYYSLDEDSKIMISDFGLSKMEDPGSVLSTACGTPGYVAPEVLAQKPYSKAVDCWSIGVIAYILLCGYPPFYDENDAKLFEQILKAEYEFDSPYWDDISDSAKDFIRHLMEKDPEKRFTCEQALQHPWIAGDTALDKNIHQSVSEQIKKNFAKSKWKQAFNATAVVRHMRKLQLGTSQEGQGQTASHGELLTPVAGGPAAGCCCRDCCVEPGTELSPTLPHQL
Sequence of Homeodomain-interacting protein kinase 1 (Homo sapiens) (Q86Z02 whole entry, looked up): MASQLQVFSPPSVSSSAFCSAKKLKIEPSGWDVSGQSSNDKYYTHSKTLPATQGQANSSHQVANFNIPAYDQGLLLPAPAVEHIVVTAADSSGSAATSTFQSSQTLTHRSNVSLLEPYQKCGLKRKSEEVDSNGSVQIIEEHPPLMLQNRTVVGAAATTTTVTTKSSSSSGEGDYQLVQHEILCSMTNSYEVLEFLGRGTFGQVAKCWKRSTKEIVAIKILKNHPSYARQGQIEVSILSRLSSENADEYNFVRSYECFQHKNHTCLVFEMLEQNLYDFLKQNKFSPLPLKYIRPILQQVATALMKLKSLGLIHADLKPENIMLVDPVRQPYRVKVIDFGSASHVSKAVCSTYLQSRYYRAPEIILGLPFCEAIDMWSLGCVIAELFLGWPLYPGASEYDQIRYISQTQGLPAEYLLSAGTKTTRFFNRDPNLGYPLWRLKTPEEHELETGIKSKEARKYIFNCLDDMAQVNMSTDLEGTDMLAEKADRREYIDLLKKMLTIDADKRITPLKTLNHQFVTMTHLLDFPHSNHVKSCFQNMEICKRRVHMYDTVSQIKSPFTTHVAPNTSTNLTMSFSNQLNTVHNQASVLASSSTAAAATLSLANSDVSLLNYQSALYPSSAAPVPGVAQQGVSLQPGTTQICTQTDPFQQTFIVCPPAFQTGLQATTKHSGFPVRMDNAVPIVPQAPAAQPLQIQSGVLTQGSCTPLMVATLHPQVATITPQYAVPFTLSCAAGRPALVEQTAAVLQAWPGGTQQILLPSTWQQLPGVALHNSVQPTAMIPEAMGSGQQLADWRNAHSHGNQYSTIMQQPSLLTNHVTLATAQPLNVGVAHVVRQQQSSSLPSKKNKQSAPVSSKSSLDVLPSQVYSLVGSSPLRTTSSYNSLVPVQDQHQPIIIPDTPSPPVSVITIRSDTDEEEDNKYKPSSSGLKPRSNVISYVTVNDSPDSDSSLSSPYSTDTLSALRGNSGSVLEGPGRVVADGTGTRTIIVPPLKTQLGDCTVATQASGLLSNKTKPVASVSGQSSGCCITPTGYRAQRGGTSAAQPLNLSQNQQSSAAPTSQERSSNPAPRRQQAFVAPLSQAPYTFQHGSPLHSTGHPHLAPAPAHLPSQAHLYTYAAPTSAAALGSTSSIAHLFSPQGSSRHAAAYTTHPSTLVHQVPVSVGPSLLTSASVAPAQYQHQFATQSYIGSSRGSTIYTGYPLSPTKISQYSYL
Sequence of Casein kinase II subunit alpha (P68400 whole entry, looked up): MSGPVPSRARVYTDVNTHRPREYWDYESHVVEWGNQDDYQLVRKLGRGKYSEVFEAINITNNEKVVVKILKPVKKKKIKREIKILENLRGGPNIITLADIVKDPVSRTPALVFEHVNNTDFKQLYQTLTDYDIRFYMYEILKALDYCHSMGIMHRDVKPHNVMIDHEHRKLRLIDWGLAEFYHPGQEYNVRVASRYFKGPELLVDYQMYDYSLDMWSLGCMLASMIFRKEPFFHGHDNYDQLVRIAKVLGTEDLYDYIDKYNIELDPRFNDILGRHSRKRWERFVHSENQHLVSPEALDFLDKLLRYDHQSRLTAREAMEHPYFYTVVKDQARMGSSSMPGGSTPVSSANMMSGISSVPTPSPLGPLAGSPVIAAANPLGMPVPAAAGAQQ
Sequence of Casein kinase II alpha/beta (Homo sapiens) (P67870 2-215 limits assumed): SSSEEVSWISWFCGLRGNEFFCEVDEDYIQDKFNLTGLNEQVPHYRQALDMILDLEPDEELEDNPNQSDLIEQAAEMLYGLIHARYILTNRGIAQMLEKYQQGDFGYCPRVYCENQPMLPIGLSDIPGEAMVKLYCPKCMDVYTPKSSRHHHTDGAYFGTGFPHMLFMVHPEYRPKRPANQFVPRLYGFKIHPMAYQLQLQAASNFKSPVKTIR
Sequence of Casein kinase II alpha/beta (Homo sapiens) (P68400 whole entry partner): as the sequence (P68400 whole entry, looked up) above
Sequence of Aurora kinase B (Homo sapiens) (Q96GD4 whole entry): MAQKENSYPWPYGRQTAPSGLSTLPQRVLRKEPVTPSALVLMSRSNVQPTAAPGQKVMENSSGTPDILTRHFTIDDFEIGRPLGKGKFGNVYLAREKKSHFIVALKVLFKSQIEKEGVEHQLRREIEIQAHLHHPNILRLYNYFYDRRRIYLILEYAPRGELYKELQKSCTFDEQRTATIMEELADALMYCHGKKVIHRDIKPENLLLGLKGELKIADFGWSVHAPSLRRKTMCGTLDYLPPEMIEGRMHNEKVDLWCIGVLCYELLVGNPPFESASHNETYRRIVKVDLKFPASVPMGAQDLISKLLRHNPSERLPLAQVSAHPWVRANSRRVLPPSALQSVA
Sequence of Tyrosine-protein kinase Fyn (Homo sapiens) (P06241 2-537 limits assumed): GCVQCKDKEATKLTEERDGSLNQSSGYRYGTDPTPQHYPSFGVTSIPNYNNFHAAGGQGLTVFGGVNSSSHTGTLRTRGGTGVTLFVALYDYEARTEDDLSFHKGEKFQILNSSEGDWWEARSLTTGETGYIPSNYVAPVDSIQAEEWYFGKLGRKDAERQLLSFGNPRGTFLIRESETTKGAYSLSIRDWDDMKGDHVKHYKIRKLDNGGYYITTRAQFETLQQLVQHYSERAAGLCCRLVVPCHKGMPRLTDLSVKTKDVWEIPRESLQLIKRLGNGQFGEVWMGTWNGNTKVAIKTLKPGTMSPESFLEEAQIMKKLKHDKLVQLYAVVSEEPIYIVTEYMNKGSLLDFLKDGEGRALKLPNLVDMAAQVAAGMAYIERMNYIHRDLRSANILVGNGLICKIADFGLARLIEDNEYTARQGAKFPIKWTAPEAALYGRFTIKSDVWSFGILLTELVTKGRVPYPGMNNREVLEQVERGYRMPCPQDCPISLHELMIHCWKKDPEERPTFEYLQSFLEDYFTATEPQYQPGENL

`O=C(O)c1ccc(Nc2nc(-c3cccc([N+](=O)[O-])c3)cs2)cc1` gave an Activity [1] of 97%, an Activity [2] of 104% and an Activity [3] of 45%. For the same compound, the Activity [4] was 26%, the Activity [5] was 78% and the Activity [6] was 103%. For the same compound, the inhibition [7] was “Active”, the Activity [8] was 87% and the Activity [9] was 104%. The Activity [10] was 89%, the Activity [11] was 99% and the Activity [12] was 102%. The Activity (Homo sapiens) was 87%, the Activity [13] was 0% and the Activity [14] was 86%. It also gave an Activity [15] of 97%, an Activity [16] of 101% and an Activity [17] of 79%. For the same compound, the Activity [18] was 103%, the Activity [19] was 100% and the Activity [20] was 92%. It also gave an Activity [21] of 86%, an Activity [22] of 99% and an Activity [23] of 79%. For the same compound, the Activity [24] was 97%, the Activity [25] was 97% and the Activity [26] was 89%. For the same compound, the Activity [27] was 104%, the Activity [28] was 46% and the Activity [29] was 74%. The Activity [30] was 104%, the Activity [31] was 62% and the Activity [32] was 102%. For the same compound, the Activity [33] was 84%.

— ChEMBL document CHEMBL4411337, “2-Aminothiazole Derivatives as Selective Allosteric Modulators of the Protein Kinase CK2. 1. Identification of an Allosteric Binding Site” (J Med Chem, 2019)
